Values after ≈ are worked out from the molar mass of the structure shown.
How the values were obtained:
[1] = biological target: T1, Corticotropin-releasing factor receptor 1 (Rattus norvegicus, UniProt P35353); experiment: Displacement of [125I]Tyr-o-CRF from CRF1 receptor in rat frontal cortex homogenate by binding titration assay; type: tissue-based
T1 sequence (P35353 whole entry): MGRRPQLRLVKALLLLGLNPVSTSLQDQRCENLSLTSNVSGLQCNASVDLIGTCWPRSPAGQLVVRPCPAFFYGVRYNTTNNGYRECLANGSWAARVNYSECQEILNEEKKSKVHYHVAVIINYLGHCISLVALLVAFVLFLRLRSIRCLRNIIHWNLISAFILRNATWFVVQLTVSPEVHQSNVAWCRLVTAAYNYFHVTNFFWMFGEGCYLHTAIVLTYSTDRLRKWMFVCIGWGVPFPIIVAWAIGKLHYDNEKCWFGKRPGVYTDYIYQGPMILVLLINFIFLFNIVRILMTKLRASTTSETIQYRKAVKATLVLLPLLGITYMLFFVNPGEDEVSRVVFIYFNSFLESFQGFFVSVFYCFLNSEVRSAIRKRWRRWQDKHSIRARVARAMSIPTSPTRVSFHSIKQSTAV

[2] = Metabolic stability in human liver microsomes assessed as compound remaining at 3 uM after 10 mins by HPLC/UV/MS analysis; type: ADME, Microsome; conditions: read-out: Stability
[3] = Metabolic stability in rat liver microsomes assessed as compound remaining at 3 uM after 10 mins by HPLC/UV/MS analysis; type: ADME, Microsome; conditions: read-out: Stability
Method in brief: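 Pooled human or rat liver microsomes (1 mg/mL protein) with 3 μM compound and 1.3 mM NADPH in 100 mM sodium phosphate pH 7.4 at 37 °C; final 0.015% DMSO, 0.985% acetonitrile; stopped at 0 and 10 min, percent remaining by LC/MS/MS.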

[4] = Metabolic stability in NADPH-fortified human liver microsomes assessed as parent compound remaining at 10 uM after 30 mins by HPLC/UV/MS analysis; type: ADME, Microsome; conditions: read-out: Stability
Method in brief: (§1)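 Pooled rat or human liver microsomes 1 mg/mL, 10 μM substrate, 100 mM potassium phosphate pH 7.4, 37 °C, started with NADPH-regenerating system (1.3 mM NADP+, 3.3 mM glucose-6-phosphate, 3.3 mM MgCl2, 0.5 U/mL G6PDH); GSH 5 mM in trapping runs. Sampled 0 and 30 min, acetonitrile quench; abundance as UV peak area (330–340 nm) fraction of all drug-related components by HPLC/UV/MS.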

Liver microsomes [5] = experiment: Metabolic stability in NADPH-fortified human liver microsomes assessed as pyrazinone oxidation metabolite formation at 10 uM after 30 mins by HPLC/UV/MS analysis; type: ADME, Microsome; conditions: 0.5 h; method in brief: as §1
Liver microsomes [6] = experiment: Metabolic stability in NADPH-fortified human liver microsomes assessed as GSH adduct formation at 10 uM after 30 mins by HPLC/UV/MS analysis; type: ADME, Microsome; conditions: 0.5 h; method in brief: as §1
[7] = Metabolic stability in NADPH-fortified rat liver microsomes assessed as parent compound remaining at 10 uM after 30 mins by HPLC/UV/MS analysis; type: ADME, Microsome; conditions: read-out: Stability; method in brief: as §1
Liver microsomes [8] = experiment: Metabolic stability in NADPH-fortified rat liver microsomes assessed as pyrazinone oxidation metabolite formation at 10 uM after 30 mins by HPLC/UV/MS analysis; type: ADME, Microsome; conditions: 0.5 h; method in brief: as §1
Liver microsomes [9] = experiment: Metabolic stability in NADPH-fortified rat liver microsomes assessed as GSH adduct formation at 10 uM after 30 mins by HPLC/UV/MS analysis; type: ADME, Microsome; conditions: 0.5 h; method in brief: as §1
[10] = Displacement of [125I]sauvagine from CRF2 receptor in porcine choroid plexus homogenate by binding titration assay; type: tissue-based, Sus scrofa
Method in brief: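 Porcine choroid plexus homogenate; inhibition of [125I]-sauvagine binding measured in a titration format.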

[11] = Clearance in Sprague-Dawley rat at 2 mg/kg, iv after 0.17 to 24 hrs by LC/MS/MS analysis; type: ADME, organism-based; parameters: dose 2 mg/kg, route intravenous; conditions: in vivo
[12] = Volume of distribution at steady state in Sprague-Dawley rat at 2 mg/kg, iv after 0.17 to 24 hrs by LC/MS/MS analysis; type: ADME, organism-based; parameters: dose 2 mg/kg, route intravenous; conditions: in vivo, read-out: Vdss
Method in brief: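 Sprague–Dawley rats (n = 3) dosed 2 mg/kg iv in PEG:ethanol 90:10 (v/v) at 1 mL/kg. Plasma stored at –20 °C and quantified by LC/MS/MS after acetonitrile precipitation with internal standard.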

[13] = Half life in Sprague-Dawley rat at 2 mg/kg, iv by LC/MS/MS analysis; type: ADME, organism-based; parameters: dose 2 mg/kg, route intravenous; conditions: in vivo
[14] = AUC in Sprague-Dawley rat at 10 mg/kg, po dosed as aqueous suspension of 1% polysorbate 80 in 0.5% methylcellulose after 0.25 to 24 hrs by LC/MS/MS analysis; type: ADME, organism-based; parameters: time upper 24 hr, time lower 0.25 hr, dose 10 mg/kg, route oral; conditions: in vivo
[15] = Cmax in Sprague-Dawley rat at 10 mg/kg, po dosed as aqueous suspension of 1% polysorbate 80 in 0.5% methylcellulose after 2 to 4 hrs by LC/MS/MS analysis; type: ADME, organism-based; parameters: dose 10 mg/kg, route oral; conditions: in vivo
[16] = Oral bioavailability in Sprague-Dawley rat at 10 mg/kg dosed as aqueous suspension of 1% polysorbate 80 in 0.5% methylcellulose after 0.25 to 24 hrs by LC/MS/MS analysis; type: ADME, organism-based; conditions: in vivo
[17] = AUC in Sprague-Dawley rat at 10 mg/kg, po dosed as aqueous suspension of Labrafil M 1944CS/DMAC/polysorbate 80, 85:10:5 (v/v) after 0.25 to 24 hrs by LC/MS/MS analysis; type: ADME, organism-based; parameters: time 0.25-24 hr, dose 10 mg/kg, route oral; conditions: plasma
[18] = Cmax in Sprague-Dawley rat at 10 mg/kg, po dosed as aqueous suspension of Labrafil M 1944CS/DMAC/polysorbate 80, 85:10:5 (v/v) after 2 to 4 hrs by LC/MS/MS analysis; type: ADME, organism-based; parameters: dose 10 mg/kg, route oral; conditions: in vivo
[19] = Oral bioavailability in Sprague-Dawley rat at 10 mg/kg dosed as aqueous suspension of Labrafil M 1944CS/DMAC/polysorbate 80, 85:10:5 (v/v) after 0.25 to 24 hrs by LC/MS/MS analysis; type: ADME, organism-based; conditions: in vivo
[20] = Fraction unbound in human serum after 3 to 7 hrs by equilibrium dialysis; type: ADME, cell-free
Method in brief: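 Human serum spiked with compound, equilibrium-dialysed against isotonic phosphate buffer for 3 or 7 h (depending on system) at 37 °C; both sides measured by LC/MS/MS, unbound fraction as buffer/serum concentration ratio.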

[21] = Octanol-water partition coefficient, log D at pH 7.4; type: physicochemical
Method in brief: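 Partitioning between octanol and water at pH 7.4.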

[22] = Aqueous solubility at pH 6.5; type: physicochemical
[23] = Aqueous solubility at pH 1; type: physicochemical
[24] = Dissociation constant, pKa by spectrophotometric titration method; type: physicochemical
Method in brief: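 Spectrophotometric titration over pH 2–11 in varying acetonitrile/water mixtures, extrapolated to 0% cosolvent.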

## COC[C@H](C1CC1)n1cc(C#N)nc(Nc2cc(C)c(OC)nc2C)c1=O
[1]
  IC50: 12 nM
[2]
  remaining at 10 min, 3 µM: 60%
[3]
  remaining at 10 min, 3 µM: 51%

## C[C@@H](C1CC1)n1cc(Cl)nc(Nc2c(Cl)cc(OC(F)F)cc2Cl)c1=O
[4]
  remaining at 0.5 h, 10 µM: 85%
Liver microsomes [5]
  Activity: 12%
Liver microsomes [6]
  Activity: 2%
[7]
  remaining at 0.5 h, 10 µM: 74%
Liver microsomes [8]
  Activity: 20%
Liver microsomes [9]
  Activity: 5%

## CC[C@H](C)[C@H](NC(=O)[C@@H](NC(=O)[C@H](CC(=O)O)NC(=O)[C@H](CC(C)C)NC(=O)[C@H](CC(C)C)NC(=O)[C@H](CC(C)C)NC(=O)[C@H](CCCN=C(N)N)NC(=O)[C@H](CC(N)=O)NC(=O)[C@H](CC(N)=O)NC(=O)[C@H](C)NC(=O)[C@H](C)NC(=O)[C@H](CCC(N)=O)NC(=O)[C@H](CCC(N)=O)NC(=O)[C@H](CCCCN)NC(=O)[C@H](CCC(=O)O)NC(=O)[C@H](CCCCN)NC(=O)[C@H](CCC(=O)O)NC(=O)[C@H](CCC(N)=O)NC(=O)[C@H](CCCCN)NC(=O)[C@H](CCC(=O)O)NC(=O)[C@@H](NC(=O)[C@H](CCC(=O)O)NC(=O)[C@@H](NC(=O)[C@H](CCSC)NC(=O)[C@H](CCCCN)NC(=O)[C@H](CCCN=C(N)N)NC(=O)[C@H](CC(C)C)NC(=O)[C@H](CC(C)C)NC(=O)[C@H](CCC(=O)O)NC(=O)[C@H](CC(C)C)NC(=O)[C@H](CO)NC(=O)[C@H](CC(C)C)NC(=O)[C@H](CC(=O)O)NC(=O)[C@@H](NC(=O)[C@H](CO)NC(=O)[C@@H](NC(=O)[C@@H]1CCCN1C(=O)[C@@H]1CCCN1C(=O)CNC(=O)[C@@H]1CCC(=O)N1)[C@@H](C)CC)[C@@H](C)CC)[C@@H](C)CC)[C@@H](C)CC)[C@@H](C)O)C(=O)O [SAUVAGINE]
[10]
  IC50: 0.58 nM

## COc1nc(C)c(Nc2nc(C#N)cn([C@H](C)C3CC3)c2=O)cc1C
[1]
  IC50: 10 nM
[2]
  remaining at 10 min, 3 µM: 99%
[3]
  remaining at 10 min, 3 µM: 72%

## COC[C@H](C1CC1)n1cc(Cl)nc(Nc2cc(C)c(OC(F)F)nc2C)c1=O
[1]
  IC50: 0.24 nM
[3]
  remaining at 10 min, 3 µM: 69%
[11]
  clearance: 36 mL/min/kg
[12]
  Vd: 15 L/kg
[13]
  half-life: 9.2 h
[14]
  AUC: 7 µM·h
[15]
  Cmax: 770 nM
[16]
  bioavailability: 66%
[17]
  AUC: 9 µM·h
[18]
  Cmax: 1300 nM
[19]
  bioavailability: 86%
[4]
  remaining at 0.5 h, 10 µM: 75%
Liver microsomes [5]
  Activity: 1%
Liver microsomes [6]
  Activity: 5%
[7]
  remaining at 0.5 h, 10 µM: 42%
Liver microsomes [8]
  Activity: 1%
Liver microsomes [9]
  Activity: 3%
[20]
  fraction unbound: 0.008

## COC[C@@H](C)n1cc(Cl)nc(Nc2cc(C)c(OC)nc2C)c1=O
[1]
  IC50: 14 nM
[2]
  remaining at 10 min, 3 µM: 39%
[3]
  remaining at 10 min, 3 µM: 8%

## COC[C@H](C1CC1)n1cc(Cl)nc(Nc2cc(C)c(OC)nc2C)c1=O
[1]
  IC50: 1.5 nM
[2]
  remaining at 10 min, 3 µM: 48%
[3]
  remaining at 10 min, 3 µM: 24%
[11]
  clearance: 38 mL/min/kg
[12]
  Vd: 19 L/kg
[13]
  half-life: 19 h
[14]
  AUC: 1.3 µM·h
[15]
  Cmax: 180 nM
[16]
  bioavailability: 11%
[17]
  AUC: 3 µM·h
[18]
  Cmax: 510 nM
[19]
  bioavailability: 26%
[21]
  logD: 3.9
[22]
  solubility: 6 µg/mL (≈ 15.8 µM)
[23]
  solubility: 116 µg/mL (≈ 306 µM)
[24]
  pKa: 3.1
[20]
  fraction unbound: 0.021

## COc1nc(C)c(Nc2nc(Cl)cn([C@H](C)C3CC3)c2=O)cc1C
[1]
  IC50: 1.5 nM
[2]
  remaining at 10 min, 3 µM: 77%
[3]
  remaining at 10 min, 3 µM: 55%

## COC[C@@H](C1CC1)n1cc(Cl)nc(Nc2cc(C)c(OC)nc2C)c1=O
[1]
  IC50: 1.1 nM
[2]
  remaining at 10 min, 3 µM: 40%
[3]
  remaining at 10 min, 3 µM: 13%
